For 38 molecules, outcome and inhibition results are on record in PubChem BioAssay AID492951 (Molecular Libraries Program, Specialized Chemistry Center, …, 2010).

Activity calls are given as the source filed them.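 The calls were made as follows: active = inhibition above 10%; inactive = the rest.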

Hexokinase-4 (Homo sapiens), sequence (P35557 whole entry, looked up): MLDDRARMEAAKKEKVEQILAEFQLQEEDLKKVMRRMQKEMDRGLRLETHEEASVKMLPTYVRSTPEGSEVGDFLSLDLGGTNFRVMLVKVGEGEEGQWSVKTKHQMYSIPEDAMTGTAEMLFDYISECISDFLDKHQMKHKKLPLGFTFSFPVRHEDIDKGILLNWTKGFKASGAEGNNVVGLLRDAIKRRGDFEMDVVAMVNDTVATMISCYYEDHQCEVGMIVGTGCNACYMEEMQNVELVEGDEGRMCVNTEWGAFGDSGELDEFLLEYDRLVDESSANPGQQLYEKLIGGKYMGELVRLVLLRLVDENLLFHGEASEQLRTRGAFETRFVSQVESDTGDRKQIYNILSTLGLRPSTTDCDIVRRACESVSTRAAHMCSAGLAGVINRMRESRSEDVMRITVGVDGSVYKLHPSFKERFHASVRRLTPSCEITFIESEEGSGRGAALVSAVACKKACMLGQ

This experiment has as its target Hexokinase-4 (Homo sapiens) (UniProt P35557). The experiment can be described thus: human glucokinase inhibition, counter-screen for TbHK1 inhibitor project, biochemical, recombinant hGlck (AID 492951). The conditions noted are these: G6PDH-coupled NADH absorbance 340 nm, at 10 µM; hits give high values. In outline:
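Material: Recombinant human glucokinase, G6PDH-coupled | Medium: TEA buffer pH 7.9 with 3.3 mM MgCl2, 0.75 mM NAD+ | Also added: 20 mM glucose as reaction starter, plus 1 mM ATP | Compound dosing: One dose, 10 µM final | Schedule: 10 min preincubation at room temperature | Measured by: A340 of NADH | Repeats: Three replicates per compound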
Background: The purpose of a counterscreen is to sort out artefacts and off-target activity.
Regarding `O=C(Cn1sc2ccccc2c1=O)Nc1ccccc1F`, the outcome was inactive.
Consider `COc1ccc(C(=O)Nc2cc(Cl)ccc2C(=O)O)cc1`, for which the inhibition (as a rule, the drop in the measured response relative to a control, in per cent) was 7.8% (inactive).
Turning to `CC(C)(C)c1ccc(C(=O)Nc2cc(Cl)ccc2C(=O)O)cc1`, the result was inactive.
With `COc1ccc(-c2cc3ccccc3[nH]2)cc1`, the inhibition is 30.3% (active).
For `CN(Cc1ccccc1)C(=O)Cn1sc2ccccc2c1=O`, the inhibition was 30.6% (active).
Take `COc1ccc(Nc2cc(Cl)ccc2C(=O)O)cc1`: the outcome was inactive.
As for `COc1ccc(C(=O)Nc2cccc(Cl)c2)cc1`, the result was inactive.
In the case of `CCOc1ccc(C(=O)Nc2cc(Cl)ccc2C(=O)O)cc1`, the inhibition was 9.4% (inactive).
Consider `O=C(Cn1sc2ccccc2c1=O)NCc1ccccc1`, for which the outcome was inactive.
As to `Cc1cc(C(C#N)c2ccc(Cl)cc2)c(Cl)cc1NC(=O)c1cc(I)cc(I)c1O` (stereo not drawn), the inhibition was 24.3% (active).
Regarding `COc1ccc(C(=O)NC(CC(=O)O)c2cccc(Cl)c2)cc1` (stereo not drawn), the outcome was inactive.
On to `O=c1c2ccccc2sn1-c1cccc(Cl)c1`, for which the inhibition is 34.9% (active).
Regarding `COc1ccc(CC(=O)Nc2cc(Cl)ccc2C(=O)O)cc1`, the outcome was inactive.
As for `O=C(Cn1sc2ccccc2c1=O)Nc1ccccc1`, the inhibition is 7.03% (inactive).
`CC(C)c1ccc(C(=O)Nc2cc(Cl)ccc2C(=O)O)cc1`: the outcome was inactive.
Still for that read-out and setting: the value for `COc1ccc(S(=O)(=O)Nc2cc(Cl)ccc2C(=O)O)cc1` was “inactive”.
Turning to `COc1ccc(NC(=O)c2ccccc2C(=O)O)cc1`, the inhibition was 0.9% (inactive).
With `O=C(O)c1ccc(Cl)cc1NC(=O)N1CCOCC1`, the outcome was inactive.
Take `O=C(Nc1ccccc1)n1sc2ccccc2c1=O`: the inhibition is 32.9% (active).
For `N#Cc1ccc(Oc2ccc3c(c2)B(O)OC3)cc1`, the result was inactive.
On the same count and under the same terms, next, `O=C(Nc1cc(Cl)ccc1C(=O)O)c1ccc2c(c1)OCO2`: “inactive”.
With `CC(=O)Nc1ccc2sn(-c3ccccc3)c(=O)c2c1`, the inhibition is 51.9% (active).
Same read-out and setting: next, `COc1ccc(C(=O)Nc2cc(Cl)ccc2-c2noc(=O)[nH]2)cc1`: 30.1% (active).
On to `COc1ccc(C(=O)Nc2cc(C(=O)O)ccc2Cl)cc1`, for which the outcome was inactive.
Regarding `CC(C)(C)c1ccc(C(=O)Nc2cc(Cl)c(Cl)cc2C(=O)O)cc1`, the result was inactive.
Same read-out and setting: next, `CCOC(=O)c1ccncc1NC(=O)c1ccc(OC)cc1`: “inactive”.
In the case of `O=c1c2ccccc2sn1-c1ccc(Cl)cc1Cl`, the inhibition is 65.6% (active).
As for `Cn1c2ccccc2c(=O)n1-c1ccccc1`, the outcome was inactive.
With `COc1ccc(C(=O)O)c(NC(=O)c2ccc(Cl)cc2)c1`, the inhibition is 15.8% (active).
In the case of `O=C(Nc1cc(Cl)ccc1C(=O)O)c1ccc2ccccc2c1`, the inhibition is 11.5% (active).
With `O=c1c(Br)csn1-c1ccc(Br)cc1`, the inhibition was 32.2% (active).
In the case of `COc1ccc(NC(=O)c2ccccc2SCc2ccccc2)cc1`, the inhibition is 41.2% (active).
On the same count and under the same terms, next, `O=C(Cn1sc2cc(F)ccc2c1=O)Nc1ccccc1`: 39.6% (active).
Turning to `COc1ccc(C(=O)Nc2cc(Cl)ccc2C#N)cc1`, the outcome was inactive.
In the case of `O=c1c2c(Br)cccc2sn1-c1ccccc1`, the inhibition is 12.5% (active).
With `O=C(Nc1cc(Cl)ccc1C(=O)O)c1ccc2c(c1)CCC2`, the inhibition is 12.2% (active).
As to `O=C1c2ccccc2S(=O)N1c1cccc(F)c1` (stereo not drawn), the inhibition was 8.84% (inactive).
Still for that read-out and setting: the value for `O=C(Nc1cc(Cl)ccc1C(=O)O)c1ccc(-c2ccccc2)cc1` was 27.6% (active).
